Tests used:
[1] = Drug uptake in rhesus macaque monkey myocardium at 0.1 mCi by compartmental modeling analysis; assay type: ADME, tissue-based, Macaca mulatta
Method in brief: (§1)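 Same monkey for all studies. Desipramine (0.010, 0.0316, 0.10 or 1.0 mg/kg; n = 1 each) in 2.0 mL saline infused i.v. over 20 min, with tracer injected 10 min after the infusion ended; 4 control studies. ROIs on myocardium and basal LV blood pool drawn on summed final four frames. Cp(t) derived from Cwb(t) × intact fraction × Cp/Cwb. Ki from compartmental modelling and Kp as Patlak slope, fitted against DMI dose to a variable-slope sigmoidal model.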

Blood = assay: Biodistribution in Sprague-Dawley rat blood at 20 to 120 uCi, iv after 120 mins by gamma counting analysis; assay type: ADME, organism-based; settings: in vivo, 2 h
Method in brief: (§2)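 Sprague-Dawley rats (280–330 g), 2 male and 2 female per time point (5, 30, 60, 120 min), under light isoflurane, received a tail-vein bolus of 20–120 μCi tracer in 0.05–0.10 mL isotonic 60 mM sodium phosphate, pH 5.4. Tissues were weighed and gamma-counted. Decay-corrected dpm/g was normalized to injected dpm per kg body weight (%ID·kg/g).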

Testes [2] = assay: Biodistribution in Sprague-Dawley rat testes at 20 to 120 uCi, iv after 120 mins by gamma counting analysis; assay type: ADME, organism-based, Testis; settings: in vivo, 2 h
Method in brief: (§3)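 Male and female rats (2 per sex per time point, 280–330 g) under light isoflurane given tail-vein bolus of 20–120 μCi tracer in 0.05–0.10 mL isotonic 60 mM sodium phosphate, pH 5.4. Tissues sampled at 5, 30, 60 or 120 min, weighed and gamma-counted. Decay-corrected dpm per gram normalised to injected dpm and body weight, given as %ID·kg/g.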

Adrenal = assay: Biodistribution in Sprague-Dawley rat adrenal at 20 to 120 uCi, iv after 120 mins by gamma counting analysis; assay type: ADME, organism-based, Adrenal tissue; settings: in vivo, 2 h; method in brief: as §2
Lung [3] = assay: Biodistribution in Sprague-Dawley rat lung at 20 to 120 uCi, iv after 120 mins by gamma counting analysis; assay type: ADME, organism-based; settings: in vivo, 2 h; method in brief: as §2
Rattus norvegicus [4] = assay: Biodistribution in Sprague-Dawley rat eyeballs at 20 to 120 uCi, iv after 120 mins by gamma counting analysis; assay type: ADME, organism-based, Eyeball of camera-type eye; settings: in vivo, 2 h; method in brief: as §2
Brain [5] = assay: Biodistribution in Sprague-Dawley rat brain at 20 to 120 uCi, iv after 120 mins by gamma counting analysis; assay type: ADME, organism-based; settings: in vivo, 2 h; method in brief: as §2
Muscle tissue [6] = assay: Biodistribution in Sprague-Dawley rat muscle at 20 to 120 uCi, iv after 60 mins by gamma counting analysis; assay type: ADME, organism-based; settings: in vivo, 1 h; method in brief: as §2
Testes [7] = assay: Biodistribution in Sprague-Dawley rat testes at 20 to 120 uCi, iv after 60 mins by gamma counting analysis; assay type: ADME, organism-based, Testis; settings: in vivo, 1 h; method in brief: as §3
Rattus norvegicus [8] = assay: Biodistribution in Sprague-Dawley rat uterus at 20 to 120 uCi, iv after 60 mins by gamma counting analysis; assay type: ADME, organism-based; settings: in vivo, 1 h; method in brief: as §3
Rattus norvegicus [9] = assay: Biodistribution in Sprague-Dawley rat stomach at 20 to 120 uCi, iv after 60 mins by gamma counting analysis; assay type: ADME, organism-based; settings: in vivo, 1 h; method in brief: as §3
Brain [10] = assay: Biodistribution in Sprague-Dawley rat brain at 20 to 120 uCi, iv after 60 mins by gamma counting analysis; assay type: ADME, organism-based; settings: in vivo, 1 h; method in brief: as §2
Muscle tissue [11] = assay: Biodistribution in Sprague-Dawley rat muscle at 20 to 120 uCi, iv after 30 mins by gamma counting analysis; assay type: ADME, organism-based; settings: in vivo, 0.5 h; method in brief: as §2
Testes [12] = assay: Biodistribution in Sprague-Dawley rat testes at 20 to 120 uCi, iv after 30 mins by gamma counting analysis; assay type: ADME, organism-based, Testis; settings: in vivo, 0.5 h; method in brief: as §3
Lung [13] = assay: Biodistribution in Sprague-Dawley rat lung at 20 to 120 uCi, iv after 30 mins by gamma counting analysis; assay type: ADME, organism-based; settings: in vivo, 0.5 h; method in brief: as §2
Brain [14] = assay: Biodistribution in Sprague-Dawley rat brain at 20 to 120 uCi, iv after 30 mins by gamma counting analysis; assay type: ADME, organism-based; settings: in vivo, 0.5 h; method in brief: as §2
Bone = assay: Biodistribution in Sprague-Dawley rat bone at 20 to 120 uCi, iv after 5 mins by gamma counting analysis; assay type: ADME, organism-based, Bone element; settings: in vivo; method in brief: as §2
Muscle tissue [15] = assay: Biodistribution in Sprague-Dawley rat muscle at 20 to 120 uCi, iv after 5 mins by gamma counting analysis; assay type: ADME, organism-based; settings: in vivo; method in brief: as §2
Rattus norvegicus [16] = assay: Biodistribution in Sprague-Dawley rat uterus at 20 to 120 uCi, iv after 5 mins by gamma counting analysis; assay type: ADME, organism-based; settings: in vivo; method in brief: as §3
Rattus norvegicus [17] = assay: Biodistribution in Sprague-Dawley rat stomach at 20 to 120 uCi, iv after 5 mins by gamma counting analysis; assay type: ADME, organism-based; settings: in vivo; method in brief: as §3
Spleen = assay: Biodistribution in Sprague-Dawley rat spleen at 20 to 120 uCi, iv after 5 mins by gamma counting analysis; assay type: ADME, organism-based; settings: in vivo; method in brief: as §3
Pancreas = assay: Biodistribution in Sprague-Dawley rat pancreas at 20 to 120 uCi, iv after 5 mins by gamma counting analysis; assay type: ADME, organism-based; settings: in vivo; method in brief: as §2
Liver = assay: Biodistribution in Sprague-Dawley rat liver at 20 to 120 uCi, iv after 5 mins by gamma counting analysis; assay type: ADME, organism-based; settings: in vivo; method in brief: as §2
Heart = assay: Biodistribution in Sprague-Dawley rat heart at 20 to 120 uCi, iv after 5 mins by gamma counting analysis; assay type: ADME, organism-based; settings: in vivo; method in brief: as §2
Brain [18] = assay: Biodistribution in Sprague-Dawley rat brain at 20 to 120 uCi, iv after 5 mins by gamma counting analysis; assay type: ADME, organism-based; settings: in vivo; method in brief: as §2
[19] = Drug uptake in rhesus macaque monkey adrenal glands 5 to 6 mCi, iv after 90 mins by PET analysis in presence of desipramine; assay type: ADME, organism-based, Macaca mulatta, Adrenal gland; settings: in vivo, 1.5 h
[20] = Drug uptake in rhesus macaque monkey adrenal glands 5 to 6 mCi, iv after 90 mins by PET analysis; assay type: ADME, organism-based, Macaca mulatta, Adrenal gland; settings: in vivo, 1.5 h
[21] = Drug metabolism in rhesus macaque monkey spinal column assessed as fluorine-18 level at 5 to 6 mCi, iv after 90 mins by sagittal PET analysis; assay type: ADME, organism-based, Macaca mulatta; settings: in vivo, 1.5 h
[22] = Half life in rhesus macaque monkey plasma at 5 to 6 mCi, iv by RP-HPLC analysis; assay type: ADME, organism-based, Macaca mulatta
Method in brief: (§4)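 Six venous samples (1.5–2.0 mL; typically 1, 2, 4, 10, 30, 60 min) drawn during the monkey PET scan into heparin and centrifuged 1 min at 12000 × g. Plasma deproteinised with HClO₄ (final 0.4 N), spun, neutralised with KOH to pH 7.0–7.5 and filtered twice (0.22 μm). Analysed by reverse-phase HPLC (10% EtOH in 60 mM NaH₂PO₄, pH 5.4, 1.0 mL/min) with NaI(Tl) radiodetection. Decay-corrected intact fraction per sample; T1/2 is the time at which 50% of plasma activity is metabolite.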

Plasma = assay: Metabolic stability in rhesus macaque monkey plasma assessed as retention time at 5 to 6 mCi, iv by RP-HPLC analysis; assay type: ADME, organism-based, Macaca mulatta; settings: in vivo; method in brief: as §4
[23] = Drug uptake in rhesus macaque monkey heart at 5 to 6 mCi, iv after 90 mins by PET analysis in presence of 0.010 mg/kg to 1 mg/kg desipramine; assay type: ADME, organism-based, Macaca mulatta; settings: in vivo, 1.5 h; method in brief: as §1
[24] = Drug metabolism in rhesus macaque monkey spinal column assessed as fluorine-18 level at 5 to 6 mCi, iv after 90 mins by transaxial PET analysis; assay type: ADME, organism-based, Macaca mulatta; settings: in vivo, 1.5 h
Nucleic Acid = assay: Ratio of drug level in heart to liver in rhesus macaque monkey at 5 to 6 mCi, iv after 90 mins by PET analysis; assay type: ADME, organism-based, Macaca mulatta; settings: in vivo, 1.5 h
[25] = Drug uptake in rhesus macaque monkey lung at 5 to 6 mCi, iv after 90 mins by PET analysis; assay type: ADME, organism-based, Macaca mulatta; settings: in vivo, 1.5 h
[26] = Drug excretion in rat urinary bladder at 0.5 mCi by PET analysis; settings: in vivo

Ki [1]: 0.341 mL/min/g | Drug uptake (Blood): 0.009 % ID/g | Drug uptake (Testes [2]): 0.004 %IDKg/g | Drug uptake (Adrenal): 0.133 %IDKg/g | Drug uptake (Lung [3]): 0.036 %IDKg/g | Drug uptake (Rattus norvegicus [4]): 0.026 %IDKg/g | Drug uptake (Brain [5]): 0.001 %IDKg/g | Drug uptake (Muscle tissue [6]): 0.016 % ID/g | Drug uptake (Testes [7]): 0.008 %IDKg/g | Drug uptake (Rattus norvegicus [8]): 0.112 %IDKg/g | Drug uptake (Rattus norvegicus [9]): 0.115 %IDKg/g | Drug uptake (Brain [10]): 0.002 %IDKg/g | Drug uptake (Muscle tissue [11]): 0.025 %ID·kg/g | Drug uptake (Testes [12]): 0.01 %IDKg/g | Drug uptake (Lung [13]): 0.136 %IDKg/g | Drug uptake (Brain [14]): 0.003 %IDKg/g | Drug uptake (Bone): 0.06 %ID·kg/g | Drug uptake (Muscle tissue [15]): 0.019 % ID/g | Drug uptake (Rattus norvegicus [16]): 0.268 %IDKg/g | Drug uptake (Rattus norvegicus [17]): 0.116 %IDKg/g | Drug uptake (Spleen): 0.268 %IDKg/g | Drug uptake (Pancreas): 0.137 %IDKg/g | Drug uptake (Liver): 0.477 %IDKg/g | Drug uptake (Heart): 0.746 %IDKg/g | Drug uptake (Brain [18]): 0.004 %IDKg/g | Drug uptake [19]: Not Active | Drug uptake [20]: Active | Drug metabolism [21]: Active | half-life [22]: 2.5 min | Retention_time (Plasma): 11.4 min | Drug uptake [23]: Not Active | Drug metabolism [24]: Active | Ratio (Nucleic Acid): 2.5 | Drug uptake [25]: Not Active | Drug excretion [26]: 19.9 %ID
Compound: N=C(N)NCCc1ccc([18F])c(O)c1

From ChEMBL document CHEMBL2424590, “4-[18F]Fluoro-m-hydroxyphenethylguanidine: a radiopharmaceutical for quantifying regional cardiac sympathetic nerve density with positron emission tomography” (J Med Chem, 2013)
